# Assay results collected from several papers.
# CA12: Carbonic anhydrase 12 (CA12, Homo sapiens, UniProt O43570)
# SLC6A3: Sodium-dependent dopamine transporter (SLC6A3, Homo sapiens, UniProt Q01959)
# DRD3: D(3) dopamine receptor (DRD3, Homo sapiens, UniProt P35462)
SMILES,target,assay,endpoint,result
CC(C)(Sc1ccc(CCN(CCCCC2CCCCC2)C(=O)NC2CCCCC2)cc1)C(=O)O,"Triggering receptor expressed on myeloid cells 2 (Homo sapiens, UniProt Q9NZC2)","binding, SPR",Kd,86.2 µM
O=C(OCc1cn(-c2ccc([N+](=O)[O-])cc2)nn1)c1ccc(=O)oc1,CA12,"enzyme activity, inhibitor, stopped-flow",Ki,62.8 µM
CCOC(=O)[C@@]12C[C@@H]1[C@@H](n1cnc3c(NCCO)nc(C#Cc4ccc(Cl)s4)nc31)[C@H](O)[C@@H]2O,SLC6A3,"ligand displacement, radioligand",EC50,0.97 µM
Cc1ccc(-n2cc(COC(=O)c3ccc(=O)oc3)nn2)cc1,CA12,"enzyme activity, inhibitor, stopped-flow",Ki,62.6 µM
CCOC(=O)[C@@]12C[C@@H]1[C@@H](n1cnc3c(NCc4cccc(Cl)c4)nc(C#Cc4ccc(Cl)s4)nc31)[C@H](O)[C@@H]2O,SLC6A3,"ligand displacement, radioligand",Ki,0.94 µM
Cc1[nH]c(C)c(S(=O)(=O)Nc2ccc(C(F)(F)F)c(Cl)c2)c1C(=O)NCC(F)(F)F,DRD3,"G protein activation, antagonist, BRET",IC50,4 µM
COc1ccc(-n2cc(CNC(=O)c3ccc(=O)oc3)nn2)cc1,CA12,"enzyme activity, inhibitor, stopped-flow",Ki,58.7 µM
Cc1[nH]cc(S(=O)(=O)Nc2ccc(C(F)(F)F)c(Cl)c2)c1C(=O)N(C)C,DRD3,"G protein activation, antagonist, BRET",IC50,6.3 µM
OC[C@@]12C[C@@H]1[C@@H](n1cnc3c(NCCCCCCc4ccccc4)nc(I)nc31)[C@H](O)[C@@H]2O,SLC6A3,"ligand displacement, radioligand",Ki,0.89 µM
Cc1[nH]c(C)c(S(=O)(=O)Nc2ccc(C(=O)C(F)(F)F)c(Cl)c2)c1C(=O)N1CCC(F)(F)C1,DRD3,"G protein activation, antagonist, BRET",IC50,14.3 µM
CCOC(=O)[C@@]12C[C@@H]1[C@@H](n1cnc3c(Nc4ccccc4)nc(C#Cc4ccc(Cl)s4)nc31)[C@H](O)[C@@H]2O,SLC6A3,"ligand displacement, radioligand",Ki,1.4 µM
Cc1[nH]c(C)c(S(=O)(=O)Nc2ccc([N+](=O)[O-])c(Cl)c2)c1C(=O)N1CCC(F)(F)C1,DRD3,"β-arrestin recruitment, antagonist",IC50,40 µM
CCOC(=O)c1ccc(=O)oc1,CA12,"enzyme activity, inhibitor, stopped-flow",Ki,92.6 µM
Cc1[nH]c(C)c(S(=O)(=O)Nc2ccc(C(F)(F)F)c(Cl)c2)c1C(=O)N(C)CC(F)(F)F,DRD3,"G protein activation, antagonist, BRET",IC50,4.6 µM
CCOC(=O)[C@@]12C[C@@H]1[C@@H](n1ccc3c(NCCCCc4ccccc4)nc(C#Cc4ccccc4)nc31)[C@H](O)[C@@H]2O,SLC6A3,"ligand displacement, radioligand",Ki,8 µM
Cc1[nH]c(C)c(S(=O)(=O)Nc2ccc(S(C)(=O)=O)c(Cl)c2)c1C(=O)N1CCC(F)(F)C1,DRD3,"G protein activation, antagonist, BRET",IC50,23 µM
CCOC(=O)[C@@]12C[C@@H]1[C@@H](n1cnc3c(NCCCCCc4ccccc4)nc(C#Cc4ccc(Cl)s4)nc31)[C@H](O)[C@@H]2O,SLC6A3,"ligand displacement, radioligand",Ki,3.1 µM
O=C(OCc1cn(-c2ccc(Cl)cc2)nn1)c1ccc(=O)oc1,CA12,"enzyme activity, inhibitor, stopped-flow",Ki,61.3 µM
N#CSCc1cc(=O)oc2cc(O)ccc12,CA12,"enzyme activity, inhibitor, stopped-flow",Ki,0.0236 µM
O=C(Oc1ccc(Cl)cc1)c1ccc(=O)oc1,CA12,"enzyme activity, inhibitor, stopped-flow",Ki,76.3 µM
OC[C@@]12C[C@@H]1[C@@H](n1cnc3c(Nc4ccccc4)nc(I)nc31)[C@H](O)[C@@H]2O,SLC6A3,"ligand displacement, radioligand",EC50,3 µM
O=C(NCc1cn(-c2ccc(Cl)cc2)nn1)c1ccc(=O)oc1,CA12,"enzyme activity, inhibitor, stopped-flow",Ki,61.2 µM
N#CC[C@@]12C[C@@H]1[C@@H](n1cnc3c(NCc4cccc(Cl)c4)nc(C#Cc4ccc(Cl)s4)nc31)[C@H](O)[C@@H]2O,SLC6A3,"ligand displacement, radioligand",Ki,1.2 µM
Cc1[nH]c(C)c(S(=O)(=O)Nc2ccc(C(F)(F)F)c(Cl)c2)c1C(=O)N1CC[C@@H](F)C1,DRD3,"β-arrestin recruitment, antagonist",IC50,5.1 µM
OCc1ccccc1O[C@@H]1O[C@H](CO)[C@@H](O)[C@H](O)[C@H]1O,"Taste receptor type 2 member 16 (TAS2R16, Homo sapiens, UniProt Q9NYV7, N96T)","inositol phosphate, agonist, TR-FRET",EC50,5520 µM
O=C(OCc1cn(-c2ccccc2)nn1)c1ccc(=O)oc1,CA12,"enzyme activity, inhibitor, stopped-flow",Ki,55.8 µM
Cc1[nH]c(C)c(S(=O)(=O)Nc2cc(Cl)cc(Cl)c2Cl)c1C(=O)N1CCC(F)(F)C1,DRD3,"G protein activation, antagonist, BRET",IC50,14.8 µM
